Legend:
[1] = biological target: T1, bacteriophage T4 clamp loader, gp44/62 (Enterobacteria phage T4, UniProt P04526); assay: ATPase inhibition assay, wild-type gp44/62; format: biochemical; settings: for Selectivity Factor: Ki (γ-complex) / Ki (gp44/62)
T1 sequence (P04526 1-319): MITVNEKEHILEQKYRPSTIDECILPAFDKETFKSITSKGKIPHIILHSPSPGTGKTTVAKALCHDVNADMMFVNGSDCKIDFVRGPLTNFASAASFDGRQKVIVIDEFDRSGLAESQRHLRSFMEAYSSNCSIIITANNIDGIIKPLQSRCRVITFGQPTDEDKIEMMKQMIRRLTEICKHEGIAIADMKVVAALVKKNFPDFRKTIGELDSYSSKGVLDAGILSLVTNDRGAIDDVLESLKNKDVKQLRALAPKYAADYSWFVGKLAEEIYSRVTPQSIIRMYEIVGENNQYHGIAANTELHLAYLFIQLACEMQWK
T1 sequence (P04527 1-187 partner): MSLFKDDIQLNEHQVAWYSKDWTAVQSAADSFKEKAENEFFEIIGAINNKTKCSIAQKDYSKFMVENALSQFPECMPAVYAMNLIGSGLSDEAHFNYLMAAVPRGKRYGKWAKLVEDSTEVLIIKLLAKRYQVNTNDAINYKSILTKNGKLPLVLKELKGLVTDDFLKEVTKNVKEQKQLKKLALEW

gp44/62 = biological target: T2, gp44/62 (Enterobacteria phage T4, UniProt P04526); assay: Hydrolysis of nucleotide substrates by gp44/62; format: biochemical, bacteriophage T4; settings: nucleotide substrates at 500 µM
T2 sequence (P04526 1-319): T1 sequence (P04526 1-319)
T2 sequence (P04527 1-187 partner): T1 sequence (P04527 1-187 partner)
Summary of the method: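 Wild-type T4 gp44/62 purified from an overproducing strain. Each ribo- or deoxy-nucleotide was supplied as substrate. Hydrolysis was read as Pi release by malachite green.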

[2] = biological target: E. coli clamp loader, γ-complex (Escherichia coli, UniProt P06710); assay: ATPase inhibition assay, γ-complex; format: biochemical
R175K mutant of gp44/62 = R175K mutant of gp44/62 (Enterobacteria phage T4, UniProt P04526, R175K); assay: ATPase inhibition assay, gp44/62 R175K mutant; format: biochemical, bacteriophage T4
Sequence of R175K mutant of gp44/62 (P04526 whole entry R175K, one chain of several): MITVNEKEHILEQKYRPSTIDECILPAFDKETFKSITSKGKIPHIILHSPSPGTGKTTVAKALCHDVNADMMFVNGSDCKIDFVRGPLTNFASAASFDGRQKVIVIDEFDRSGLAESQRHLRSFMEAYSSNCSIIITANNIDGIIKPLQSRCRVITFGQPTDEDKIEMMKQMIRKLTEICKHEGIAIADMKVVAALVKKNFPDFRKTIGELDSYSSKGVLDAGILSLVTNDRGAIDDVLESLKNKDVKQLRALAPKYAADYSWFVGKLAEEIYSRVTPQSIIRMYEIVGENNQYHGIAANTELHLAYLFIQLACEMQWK

R175L mutant of gp44/62 = R175L mutant of gp44/62 (Enterobacteria phage T4, UniProt P04526, R175L); assay: ATPase inhibition assay, gp44/62 R175L mutant; format: biochemical, bacteriophage T4
Sequence of R175L mutant of gp44/62 (P04526 whole entry R175L, one chain of several): as the sequence (P04526 whole entry R175K, one chain of several) above, with K175L counted along it

[3] = biological target: T3, bacteriophage T4 replicase (Enterobacteria phage T4, UniProt P04526); assay: Replicase formation; format: biochemical; settings: 100 µM inhibitor
T3 sequence (P04526 1-319): T1 sequence (P04526 1-319)
T3 sequence (P04527 1-187 partner): T1 sequence (P04527 1-187 partner)

T4 DNA polymerase = assay: DNA polymerase activity in the strand displacement assay; format: biochemical, bacteriophage T4; settings: absence or presence of 100 µM d5-NITP
[4] = biological target: T4, gp44/62 opening of CPM-labeled gp45 (Enterobacteria phage T4, UniProt P04526); assay: FRET quenching / stopped-flow fluorescence clamp opening assay; format: biochemical, bacteriophage T4; settings: 1 mM nucleotide, CPM-labeled gp45 mixed with gp44/62
T4 sequence (P04526 1-319): T1 sequence (P04526 1-319)
T4 sequence (P04527 1-187 partner): T1 sequence (P04527 1-187 partner)

T4 bacteriophage [5] = assay: Plaque forming assay in JA300 E. coli; format: cell-based, T4 bacteriophage in E. coli JA300
JA300 E. coli cells = assay: Toxicity screen against E. coli; format: cell-based, Escherichia coli; settings: in suspension or plated on LB/agar for extended periods
T4 bacteriophage [6] = assay: Plaque forming assay in deoxythymidine kinase deficient E. coli KY895; format: cell-based, T4 bacteriophage in E. coli KY895 (tdk-1); settings: 100 µg/ml
Summary of the method: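 The plaque assay used the deoxythymidine kinase knockout E. coli strain KY895 in place of JA300. An overnight culture was diluted 1:150 in LB and pre-incubated with the nucleoside for 60 min at 37°C. Cells were infected with ~300 pfu T4 and plated over LB/agar for 24 h at 37°C. Plaques were counted manually; ANOVA and t-test were applied.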

[7] = biological target: T1, bacteriophage T4 clamp loader, gp44/62; settings: read-out: Ki (inhibition constant) against gp44/62; cited from earlier work

O=P(O)(O)OP(=O)(O)OP(=O)(O)OC[C@H]1O[C@@H](n2ccc3cc(C4CCCCC4)ccc32)C[C@@H]1O [d5-CHITP, 5-cyclohexyl-indolyl-2’-deoxyriboside triphosphate]
Selectivity Factor [1]: 0.51

Nc1ncnc2c1ncn2[C@H]1C[C@H](O)[C@@H](COP(=O)(O)OP(=O)(O)OP(=O)(O)O)O1 [dATP, reference compound]
Hydrolysis by gp44/62 (gp44/62): hydrolyzes dATP just as efficiently as ATP

O=[N+]([O-])c1ccc2ccn([C@H]3C[C@H](O)[C@@H](COP(=O)(O)OP(=O)(O)OP(=O)(O)O)O3)c2c1 [d6-NITP, 6-nitro-indolyl-2’-deoxyriboside triphosphate]
Selectivity Factor [1]: 1.59

O=P(O)(O)OP(=O)(O)OP(=O)(O)OC[C@H]1O[C@@H](n2ccc3cc(C4=CCCCC4)ccc32)C[C@@H]1O [d5-CEITP, 5-cyclohexene-indolyl-2’-deoxyriboside triphosphate]
Selectivity Factor [1]: 1.18

Nc1ncnc2c1ncn2[C@@H]1O[C@H](CO[P@](=O)(O)O[P@](=O)(O)O[P@@](=O)(O)S)[C@@H](O)[C@H]1O [ATPγS, reference compound]
Selectivity Factor [1]: 0.44 | Ki [2]: 13 ± 4.5 µM | Ki (R175K mutant of gp44/62): 14 ± 3.5 µM | Ki (R175L mutant of gp44/62): 33.2 ± 8 µM

O=[N+]([O-])c1ccc2c(ccn2[C@H]2C[C@H](O)[C@@H](COP(=O)(O)OP(=O)(O)OP(=O)(O)O)O2)c1 [d5-NITP, 5-nitro-indolyl-2’-deoxyriboside triphosphate]
Formation of the replicase complex [3]: inhibits formation of the replicase complex | Effect on polymerase activity (products generated by polymerase alone) (T4 DNA polymerase): identical amounts of products are generated | Amplitude of change in fluorescence (clamp opening) [4]: 0.044 ± 0.002 units

O=P(O)(O)OP(=O)(O)OP(=O)(O)OC[C@H]1O[C@@H](n2ccc3cc(F)ccc32)C[C@@H]1O [d5-FITP, 5-fluoro-indolyl-2’-deoxyriboside triphosphate]
Selectivity Factor [1]: < 0.17

Nc1ncnc2c1ncn2[C@@H]1O[C@H](COP(=O)(O)OP(=O)(O)OP(=O)(O)O)[C@@H](O)[C@H]1O [ATP, reference compound]
Amplitude of change in fluorescence (clamp opening) [4]: 0.2199 ± 0.0004 units

O=C(N[C@H](CO)[C@H](O)c1ccc([N+](=O)[O-])cc1)C(Cl)Cl [chloramphenicol, reference compound]
Decrease in phage infectivity (T4 bacteriophage [5]; bacteriostatic agent control): does not cause an appreciable decrease

O=[N+]([O-])c1ccc2c(ccn2[C@H]2C[C@H](O)[C@@H](CO)O2)c1 [d5-NI, 5-nitro-indolyl-2’-deoxyriboside]
Inhibition of gp44/62 ([1]; at concentrations greater than 200 µM): does not inhibit | Fold less protection at 25 µg/mL than at 50 µg/mL (T4 bacteriophage [5]; 25 µg/mL versus 50 µg/mL): ~ 2.5 fold | Fewer plaques compared to untreated E. coli (T4 bacteriophage [5]; E. coli preincubated with 100 µg/mL): ~ 40% | Bactericidal or bacteriostatic effect on E. coli (JA300 E. coli cells): does not produce a significant bactericidal or bacteriostatic effect | Effect on plaque formation in tdk-1 strain KY895 compared to wild-type JA300 (T4 bacteriophage [6]): significantly reduced

O=[N+]([O-])c1cccc2c1ccn2[C@H]1C[C@H](O)[C@@H](COP(=O)(O)OP(=O)(O)OP(=O)(O)O)O1 [d4-NITP, 4-nitro-indolyl-2’-deoxyriboside triphosphate]
Selectivity Factor [1]: 0.32 | Fold higher Ki than d5-NITP ([1]; wild type gp44/62): ~ 6 fold

O=P(O)(O)OP(=O)(O)OP(=O)(O)OCC1OC(n2ccc3ccccc32)CC1O (stereo not drawn) [dITP, indolyl-2’-deoxyriboside triphosphate]
Selectivity Factor [1]: < 0.30

OC[C@H]1O[C@@H](n2ccc3cc(F)ccc32)C[C@@H]1O [d5-FI, 5-fluoro-indolyl-2’-deoxyriboside]
Inhibition of plaque formation (T4 bacteriophage [5]; 100 µg/mL): do not inhibit plaque formation

O=[N+]([O-])c1ccc2c(ccn2[C@@H]2O[C@H](COP(=O)(O)OP(=O)(O)OP(=O)(O)O)[C@@H](O)[C@H]2O)c1 [r5-NITP, 5-nitro-indolyl-2’-ribose triphosphate]
Hill coefficient ([1]; dose-dependent inhibition of gp44/62 ATPase activity): ~ 1 | Hydrolysis by gp44/62 (gp44/62): incapable of hydrolyzing r5-NITP

C=Cc1ccc2c(ccn2[C@H]2C[C@H](O)[C@@H](CO)O2)c1 [d5-Ey, 5-ethylene-indolyl-2'-deoxyribose]
Inhibition of plaque formation (T4 bacteriophage [5]; 150 µg/mL): 15%

Nc1ncnc2c1ncn2C1OC(COP(=O)(O)OP(=O)(O)NP(=O)(O)O)C(O)C1O (stereo not drawn) [AMP-PNP, 5'-adenylyl-beta, gamma-imidodiphosphate]
Ki [7]: 1200 µM

C=Cc1ccc2c(ccn2[C@H]2C[C@H](O)[C@@H](COP(=O)(O)OP(=O)(O)OP(=O)(O)O)O2)c1 [d5-EyITP, 5-ethylene-indolyl-2’-deoxyriboside triphosphate]
Selectivity Factor [1]: < 0.15 | Fold lower Ki in R175L mutant compared to wild type enzyme (R175L mutant of gp44/62): ~ 10 fold

Nc1ccc2c(ccn2[C@H]2C[C@H](O)[C@@H](COP(=O)(O)OP(=O)(O)OP(=O)(O)O)O2)c1 [d5-AITP, 5-amino-indolyl-2’-deoxyriboside triphosphate]
Selectivity Factor [1]: < 0.23

O=P(O)(O)OP(=O)(O)OP(=O)(O)OC[C@H]1O[C@@H](n2ccc3cc(-c4ccccc4)ccc32)C[C@@H]1O [d5-PhITP, 5-phenyl-indolyl-2’-deoxyriboside triphosphate]
Selectivity Factor [1]: 0.18

CCc1ccc2c(ccn2[C@H]2C[C@H](O)[C@@H](COP(=O)(O)OP(=O)(O)OP(=O)(O)O)O2)c1 [d5-EtITP, 5-ethyl-indolyl-2’-deoxyriboside triphosphate]
Selectivity Factor [1]: 0.11 | Fold lower Ki in R175L mutant compared to wild type enzyme (R175L mutant of gp44/62): ~ 10 fold

— paper PMC3169429 (ACS chemical biology, 2010)
